We go through 23 compounds from ChEMBL document CHEMBL2380254, “Optimization of tocotrienols as antiproliferative and antimigratory leads” (Eur J Med Chem, 2013).

pIC50: −log10 of the molar value.

Holding throughout (assay type): functional, cell-based
Test [1] in a line: Antiproliferative activity against mouse +SA cells by MTT assay. As to conditions: +SA cell. In a few lines: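 Mouse +SA mammary epithelial cells in serum-free DMEM/F12 with BSA, transferrin, insulin and EGF. Compounds from DMSO stock conjugated to BSA (overnight, 37 °C); 0–40 µM, final DMSO <0.1%. MTT 0.42 mg/mL for 4 h at 37 °C, isopropanol solubilization, OD 570 nm. Cell number from a standard curve; IC50 by non-linear regression.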
(Tetrazolium assays rely on reduction of a dye to a coloured formazan, in cell work by metabolically active cells.)

The test system of test [2] is MDA-MB-231. In words: Antimigratory activity against human MDA-MB-231 cells after 24 hrs by wound-healing assay. As to conditions: MDA-MB-231, 24 h. The method in brief:
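MDA-MB-231 in RPMI 1640 with 10% FBS grown to >95% confluent monolayer, scratched with a pipette tip and washed. Then 24 h exposure in 0.5% serum at five non-toxic concentrations in DMSO, triplicate, DMSO as negative control. Diff Quick fixed and stained; migrated cells counted in ≥3 random 40× fields. IC50 = concentration inhibiting migration of 50% of cells.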

The subject of test [3] is MDA-MB-231. In words: Antiproliferative activity against human MDA-MB-231 cells by MTT assay. In a few lines:
(§1)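 Cells plated at 8 × 10^3/well (MDA-MB-231) or 10^4/well (MCF7) in 96-well plates. Compounds fed in media with 5% FBS (MDA-MB-231) or 1% FBS (MCF7). MTT read-out of viable cells.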

In test [4] the test system is MCF7. In words: Antiproliferative activity against human MCF7 cells by MTT assay. In a few lines:
as §1

As a reminder, the pIC50 is the IC50 on a negative log10 scale, so that one unit is a factor of ten. A high value points to a small IC50. Compound `CC(C)=CCC/C(C)=C/CC/C(C)=C/CC[C@]1(C)CCc2c3c(cc(C)c2O1)OCN(C)C3` showed a negative logarithm of the IC50 (pIC50) in test [1] of 5.89.

As to `CC(C)=CCC/C(C)=C/CC/C(C)=C/CC[C@]1(C)CCc2c3c(c(C)c(C)c2O1)OCN(CCCCCC(=O)O)C3`, the negative-log IC50 (pIC50) in test [1] was 5.30.

On to `COc1ccc(CCN2COc3cc4c(c(C)c3C2)O[C@](C)(CC/C=C(\C)CC/C=C(\C)CCC=C(C)C)CC4)cc1OC`, for which the pIC50 in test [1] is 6.08.

The compound `CC(C)=CCC/C(C)=C/CC/C(C)=C/CC[C@]1(C)CCc2c3c(cc(C)c2O1)OCN(Cc1cccc([N+](=O)[O-])c1)C3` showed a negative-log IC50 (pIC50) in test [1] of 4.54.

Take `CC(C)=CCC/C(C)=C/CC/C(C)=C/CC[C@]1(C)CCc2c3c(c(C)c(C)c2O1)OCN(CCCO)C3`: the negative-log IC50 (pIC50) in test [1] is 5.60; in test [2], 5.09; in test [3] it was 5.02; in test [4], below 4.70.

For the compound `CC(C)=CCC/C(C)=C/CC/C(C)=C/CC[C@]1(C)CCc2c3c(c(C)c(C)c2O1)OCN(CCO)C3`, the negative logarithm of the IC50 (pIC50) in test [1] was 5.77.

In turn, `CC(C)=CCC/C(C)=C/CC/C(C)=C/CC[C@]1(C)CCc2c3c(c(C)c(C)c2O1)OCN(C1CCN(Cc2ccccc2)CC1)C3` gave a pIC50 in test [1] of 5.06.

Take `CC(C)=CCC/C(C)=C/CC/C(C)=C/CC[C@]1(C)CCc2c3c(c(C)c(C)c2O1)OCN(CCCCC(=O)O)C3`: in test [1], the pIC50 is 5.74.

`C=CCN1COc2c(C)c(C)c3c(c2C1)CC[C@@](C)(CC/C=C(\C)CC/C=C(\C)CCC=C(C)C)O3` gave a pIC50 in test [1] of 4.94.

In turn, `CCOC(CCN1COc2cc(C)c3c(c2C1)CC[C@@](C)(CC/C=C(\C)CC/C=C(\C)CCC=C(C)C)O3)OCC` showed a pIC50 in test [1] of 6.00.

In test [1], `CC(C)=CCC/C(C)=C/CC/C(C)=C/CC[C@]1(C)CCc2c(CO)c(O)c(C)c(C)c2O1` gave a pIC50 of 5.59.

As for `CC(C)=CCC/C(C)=C/CC/C(C)=C/CC[C@]1(C)CCc2c(CO)c(O)cc(C)c2O1`, in test [1], the negative logarithm of the IC50 (pIC50) is below 4.70.

On to `CC(C)=CCC/C(C)=C/CC/C(C)=C/CC[C@]1(C)CCc2c3c(c(C)c(C)c2O1)OCN(CC1CCNCC1)C3`, for which the negative-log IC50 (pIC50) in test [1] is 5.34; in test [3] it was 6.10; in test [4], below 4.70.

As for `CC(C)=CCC/C(C)=C/CC/C(C)=C/CC[C@]1(C)CCc2c3c(c(C)c(C)c2O1)OCN(Cc1ccccc1)C3`, the pIC50 is 5.70 in test [1], 4.56 in test [3] and below 4.70 in test [4].

In the case of `CC(C)=CCC/C(C)=C/CC/C(C)=C/CC[C@]1(C)CCc2c3c(cc(C)c2O1)OCN(CCCCCC(=O)O)C3`, the negative-log IC50 (pIC50) in test [1] was 5.29.

Take `CC(C)=CCC/C(C)=C/CC/C(C)=C/CC[C@]1(C)CCc2c3c(c(C)c(C)c2O1)OCN(Cc1cccc([N+](=O)[O-])c1)C3`: in test [1], the pIC50 was 4.61.

With `CC(C)=CCC/C(C)=C/CC/C(C)=C/CC[C@]1(C)CCc2cc(O)cc(C)c2O1` [DELTA-TOCOTRIENOL], the pIC50 in test [2] was below 4.40.

As for `CC(C)=CCC/C(C)=C/CC/C(C)=C/CC[C@]1(C)CCc2cc(O)c(CO)c(C)c2O1`, the negative logarithm of the IC50 (pIC50) in test [1] was 5.18.

As for `CCOC(CCN1COc2c(C)c(C)c3c(c2C1)CC[C@@](C)(CC/C=C(\C)CC/C=C(\C)CCC=C(C)C)O3)OCC`, in test [1], the pIC50 is 5.03.

The compound `CC(C)=CCC/C(C)=C/CC/C(C)=C/CC[C@]1(C)CCc2c3c(cc(C)c2O1)OCN(CCCCC(=O)O)C3` gave a pIC50 in test [1] of 4.92.

As to `CC(C)=CCC/C(C)=C/CC/C(C)=C/CC[C@]1(C)CCc2c3c(c(C)c(C)c2O1)OCN(C)C3`, the negative-log IC50 (pIC50) in test [1] was 5.66.

Compound `CC(C)=CCC/C(C)=C/CC/C(C)=C/CC[C@]1(C)CCc2cc3c(c(C)c2O1)CN(CCO)CO3` showed a pIC50 in test [1] of 6.02.

On to `CC(C)=CCC/C(C)=C/CC/C(C)=C/CC[C@]1(C)CCc2c3c(cc(C)c2O1)OCN(CCO)C3`, for which the negative-log IC50 (pIC50) is 5.38 in test [1], 5.89 in test [2], below 5.30 in test [3] and 5.22 in test [4].
